Experimental data published in article PMC4033650 (ACS Chemical Biology, 2014).
Read-outs that look alike come from different tables or passages of the source. Positions of bridges follow the written chain, without caps; N, C: chain ends. Non-standard residues stand in square brackets, D forms with d. Residues, ends and D or L forms follow the SMILES beside them. *: point of attachment. Gly(octyl) = CCCCCCCC[C@H](N)C(=O)O; Octanoyl = CCCCCCCC(=O)*; Dab = NCC[C@H](N)C(=O)O

What was measured:
[1] = system: polymyxin-resistant clinical isolates of P. aeruginosa, A. baumannii, and K. pneumoniae; assay: MIC screen against polymyxin-resistant Gram-negative clinical isolates; type: cell-based; conditions: for MICs: polymyxin-resistant clinical isolates of P. aeruginosa, A. baumannii, K. pneumoniae
Procedure, shortened: (§1)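 Broth microdilution in cation-adjusted Mueller–Hinton broth. […] Plates were incubated 18–20 h at 37 °C. MIC was taken as the lowest concentration inhibiting visible growth.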

[2] = system: panel of ATCC and clinical isolates; assay: MIC in the presence of Mg2+; type: cell-based; conditions: addition of 16 mM of Mg2+; data not shown
Procedure, shortened: as §1

[3] = system: purified LPS; assay: Dansyl-polymyxin LPS displacement binding assay
Procedure, shortened: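 LPS was purified from bacteria, and its molar concentration was set by the purpald Kdo assay. Test compound binding to LPS was read as displacement of a synthetic dansyl-polymyxin probe, using the group's published protocol.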

[4] = system: polymyxin-resistant clinical isolate of P. aeruginosa; assay: Neutropenic mouse lung infection model; type: in vivo; conditions: 24 h after single-dose treatment (40 mg/kg); inoculum 5.42 ± 0.54 log CFU/lung
Procedure, shortened: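 The model used neutropenic mice with lung infection, following the group's earlier protocol. One polymyxin-susceptible and one polymyxin-resistant P. aeruginosa strain were used. Lung bacterial burden was counted at 0 and 24 h after treatment.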

[5] = Pharmacokinetics after single-dose intravenous administration in rats; conditions: rat, in vivo
[6] = Tolerability after bolus dose in rats; type: in vivo, rat; conditions: intravenous bolus, 0.75 mg/kg
[7] = Tolerability after bolus dose in mice; type: in vivo, mouse; conditions: subcutaneous bolus, 40 mg/kg
[8] = Plasma protein binding by equilibrium dialysis; type: in vitro ADME; conditions: pooled healthy human plasma
[9] = system: human red blood cells; assay: Hemolysis of human red blood cells; type: cell-based; conditions: concentrations up to 32 mg/L
[10] = Nephrotoxicity in mice, kidney histopathology; type: in vivo, mouse; conditions: subcutaneous, accumulated dose 105 mg/kg
Procedure, shortened: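 Mice (three groups, n = 3) received subcutaneous injections over 3–4 days to an accumulated 105 mg/kg of test compound or polymyxin B sulfate, with a saline control. Kidneys were formalin-fixed (10%) and sectioned through cortex, medulla and papilla, then stained and graded: grade 1 (mild tubular damage) = 1, grade 2 (severe, necrosis) = 4, grade 3 (cortical necrosis/infarction) = 10.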

[11] = system: polymyxin-resistant clinical P. aeruginosa isolate; assay: MIC by broth microdilution, polymyxin-resistant P. aeruginosa isolate; type: cell-based, Pseudomonas aeruginosa
Procedure, shortened: (§2)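 Broth microdilution was run in cation-adjusted Mueller–Hinton broth in polypropylene plates. The inoculum was about 10^6 cfu/mL, mixed 1:1 with broth containing test compound (0 to 128 mg/L). Plates were incubated 18–20 h at 37 °C. MIC was the lowest concentration with no visible growth.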

[12] = system: polymyxin-susceptible P. aeruginosa ATCC 27853; assay: MIC by broth microdilution, P. aeruginosa ATCC 27853; type: cell-based, Pseudomonas aeruginosa
Procedure, shortened: as §2

[13] = system: polymyxin-resistant clinical P. aeruginosa isolate; assay: Static time-kill, polymyxin-resistant P. aeruginosa isolate; type: cell-based, Pseudomonas aeruginosa; conditions: 32 mg/L
[14] = rats ref 23; cited from earlier work

Row | Compound | antimicrobial activity ([1]; panel of polymyxin-resistant Gram-negative clinical isolates) | increase in MICs on addition of Mg2+ [2] [fold] | higher LPS binding affinity compared to PMB and colistin [3] | bacterial burden in the lungs [4] [log CFU/lung] | Vd [5] [L/kg] | clearance [5] [mL/min/kg] | half-life [5] [h] | adverse effects [6] | adverse effects [7] | MICs [1] [mg/L] | plasma protein binding (bound) [8] [%] | hemolysis of human red blood cells [9] | histological grade of kidney lesions [10] | MIC [11] [µg/mL] | MIC [12] [µg/mL] | bacterial killing in time-kill [13] | half-life [14] [h] | total clearance [14] [mL/min/kg] | volume of distribution [14] [L/kg]
1 | CCCCCCCC[C@@H]1NC(=O)[C@@H](Cc2ccccc2)NC(=O)[C@H](CCN)NC(=O)[C@@H](NC(=O)[C@H](CCN)NC(=O)[C@@H](NC(=O)[C@H](CCN)NC(=O)CCCCCCC)[C@@H](C)O)CCNC(=O)[C@H]([C@@H](C)O)NC(=O)[C@H](CCN)NC(=O)[C@H](CCN)NC1=O [FADDI-002] (Octanoyl-[Dab]T[Dab][Dab][Dab][dF][Gly(octyl)][Dab][Dab]T; lactam 4-C) | potent antimicrobial activity | ≤ 2 | up to 27.1 fold | 4.75 ± 0.80 | 0.195 to 0.313 | 0.66 to 1.3 | 2.77 to 3.4 | no adverse effects were observed | no adverse effects were observed |  |  |  |  |  |  |  |  |  | 
2 | Polymyxin B [PMB] |  | 16 |  |  |  |  |  |  |  | > 128 | ~51 | no detectable hemolysis | grade 1 |  |  |  |  |  | 
3 | colistin |  |  |  | 6.71 ± 0.46 |  |  |  |  |  | > 128 |  | no detectable hemolysis |  | > 128 | 1 | no killing was observed | 1.24 | 5.2 | 0.496
